Assay results: ChEMBL document CHEMBL1138290 (J Med Chem, 2007)

Experiments:
[1] = tested on: K562; assay: Antiproliferative activity against human K562 cells after 48 hrs; type: functional, cell-based; settings: K562, 48 h
Procedure, shortened: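 Growth of K562 cells measured by counting cells with a hemocytometer after 48 h (2 days) of drug treatment. IC50 is the mean of at least three independent determinations.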

[2] = target: Tubulin (Sus scrofa, UniProt P02554+P02550); assay: Inhibition of porcine brain tubulin polymerization
[3] = target: Tubulin; assay: Displacement of [3H]colchicine from biotinylated tubulin by scintillation proximity assay; type: protein-complex assay, Homo sapiens
[4] = Cytotoxicity against human KB/HeLa cells after 48 hrs by XTT assay; type: functional, cell-based
Procedure, shortened: (§1)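 XTT proliferation assay with 48 h incubation with test compound. Each experiment run at least in duplicate (n = 2). IC50 calculated by nonlinear regression of dose-response curves.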

[5] = tested on: SK-OV-3; assay: Cytotoxicity against human SKOV3 cells after 48 hrs by XTT assay; type: functional, cell-based; settings: SK-OV-3, 48 h; procedure, shortened: as §1
[6] = tested on: SF-268; assay: Cytotoxicity against human SF268 cells after 48 hrs by XTT assay; type: functional, cell-based; settings: SF-268, 48 h; procedure, shortened: as §1
[7] = tested on: NCI-H460; assay: Cytotoxicity against human NCI-H460 cells after 48 hrs by XTT assay; type: functional, cell-based; settings: NCI-H460, 48 h; procedure, shortened: as §1
[8] = tested on: RKO; assay: Cytotoxicity against human RKO cells after 48 hrs by XTT assay; type: functional, cell-based; procedure, shortened: as §1
[9] = tested on: RKO; assay: Cytotoxicity against human RKO cells with ectopic-inducible expression of p27kip1 after 48 hrs by XTT assay; type: functional, cell-based; procedure, shortened: as §1
[10] = Antiproliferative activity against rat L12 cells after 48 hrs by XTT assay; type: functional, cell-based
[11] = Antiproliferative activity against rat multidrug-resistant L12 cells after 48 hrs by XTT assay; type: functional, cell-based; settings: L1.2, 48 h; procedure, shortened: as §1
[12] = tested on: L1210; assay: Antiproliferative activity against mouse L1210 cells after 48 hrs by XTT assay; type: functional, cell-based; settings: L1210, 48 h; procedure, shortened: as §1
[13] = tested on: L1210; assay: Antiproliferative activity against mouse vincristine-resistant L1210 cells after 48 hrs by XTT assay; type: functional, cell-based; settings: L1210, 48 h; procedure, shortened: as §1
[14] = tested on: P388; assay: Antiproliferative activity against mouse P388 cells after 48 hrs by XTT assay; type: functional, cell-based; settings: P388, 48 h; procedure, shortened: as §1
[15] = tested on: P388; assay: Antiproliferative activity against mouse adriamycin-resistant P388 cells after 48 hrs by XTT assay; type: functional, cell-based; settings: P388, 48 h; procedure, shortened: as §1
[16] = Cell cycle arrest in KB/HeLa cells assessed as accumulation at G2/M phase after 24 hrs by flow cytometric analysis; type: functional, cell-based; settings: Homo sapiens
Procedure, shortened: (§2)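 Subconfluent KB/HeLa cells exposed to a range of compound concentrations for 24 h. Cell cycle phase distribution determined by flow cytometry. Experiments run at least in duplicate (n = 2).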

[17] = Cell cycle arrest in KB/HeLa cells assessed as accumulation at S phase at 0.1 nM after 24 hrs by flow cytometric analysis; type: functional, cell-based; settings: Homo sapiens; procedure, shortened: as §2
[18] = Cell cycle arrest in KB/HeLa cells assessed as accumulation at S phase at 3.16 nM after 24 hrs by flow cytometric analysis; type: functional, cell-based; settings: Homo sapiens; procedure, shortened: as §2
[19] = Cell cycle arrest in KB/HeLa cells assessed as accumulation at S phase at 0.3 nM after 24 hrs by flow cytometric analysis; type: functional, cell-based; settings: Homo sapiens; procedure, shortened: as §2
[20] = Cell cycle arrest in KB/HeLa cells assessed as accumulation at S phase at 1 nM after 24 hrs by flow cytometric analysis; type: functional, cell-based; settings: Homo sapiens; procedure, shortened: as §2
[21] = Cell cycle arrest in KB/HeLa cells assessed as accumulation at S phase at 10 nM after 24 hrs by flow cytometric analysis; type: functional, cell-based; settings: Homo sapiens; procedure, shortened: as §2
[22] = Cell cycle arrest in KB/HeLa cells assessed as accumulation at S phase at 31.6 nM after 24 hrs by flow cytometric analysis; type: functional, cell-based; settings: Homo sapiens; procedure, shortened: as §2
[23] = Cell cycle arrest in KB/HeLa cells assessed as accumulation at S phase at 100 nM after 24 hrs by flow cytometric analysis; type: functional, cell-based; settings: Homo sapiens; procedure, shortened: as §2
[24] = Cell cycle arrest in KB/HeLa cells assessed as accumulation at S phase at 316 nM after 24 hrs by flow cytometric analysis; type: functional, cell-based; settings: Homo sapiens; procedure, shortened: as §2
[25] = Cell cycle arrest in KB/HeLa cells assessed as accumulation at S phase at 1000 nM after 24 hrs by flow cytometric analysis; type: functional, cell-based; settings: Homo sapiens; procedure, shortened: as §2
[26] = Cell cycle arrest in KB/HeLa cells assessed as accumulation at G2M phase at 0.1 nM after 24 hrs by flow cytometric analysis; type: functional, cell-based; settings: Homo sapiens; procedure, shortened: as §2
[27] = Cell cycle arrest in KB/HeLa cells assessed as accumulation at G2M phase at 0.3 nM after 24 hrs by flow cytometric analysis; type: functional, cell-based; settings: Homo sapiens; procedure, shortened: as §2
[28] = Cell cycle arrest in KB/HeLa cells assessed as accumulation at G2M phase at 1 nM after 24 hrs by flow cytometric analysis; type: functional, cell-based; settings: Homo sapiens; procedure, shortened: as §2
[29] = Cell cycle arrest in KB/HeLa cells assessed as accumulation at G2M phase at 3.16 nM after 24 hrs by flow cytometric analysis; type: functional, cell-based; settings: Homo sapiens
[30] = Cell cycle arrest in KB/HeLa cells assessed as accumulation at G2M phase at 10 nM after 24 hrs by flow cytometric analysis; type: functional, cell-based; settings: Homo sapiens; procedure, shortened: as §2
[31] = Cell cycle arrest in KB/HeLa cells assessed as accumulation at G2M phase at 31.6 nM after 24 hrs by flow cytometric analysis; type: functional, cell-based; settings: Homo sapiens; procedure, shortened: as §2
[32] = Cell cycle arrest in KB/HeLa cells assessed as accumulation at G2M phase at 100 nM after 24 hrs by flow cytometric analysis; type: functional, cell-based; settings: Homo sapiens; procedure, shortened: as §2
[33] = Cell cycle arrest in KB/HeLa cells assessed as accumulation at G2M phase at 316 nM after 24 hrs by flow cytometric analysis; type: functional, cell-based; settings: Homo sapiens; procedure, shortened: as §2
[34] = Cell cycle arrest in KB/HeLa cells assessed as accumulation at G2M phase at 1000 nM after 24 hrs by flow cytometric analysis; type: functional, cell-based; settings: Homo sapiens; procedure, shortened: as §2
[35] = Cell cycle arrest in KB/HeLa cells assessed as accumulation at G1 phase at 0.1 nM after 24 hrs by flow cytometric analysis; type: functional, cell-based; settings: Homo sapiens; procedure, shortened: as §2
[36] = Cell cycle arrest in KB/HeLa cells assessed as accumulation at G1 phase at 0.3 nM after 24 hrs by flow cytometric analysis; type: functional, cell-based; settings: Homo sapiens; procedure, shortened: as §2
[37] = Cell cycle arrest in KB/HeLa cells assessed as accumulation at G1 phase at 1 nM after 24 hrs by flow cytometric analysis; type: functional, cell-based; settings: Homo sapiens; procedure, shortened: as §2
[38] = Cell cycle arrest in KB/HeLa cells assessed as accumulation at G1 phase at 3.16 nM after 24 hrs by flow cytometric analysis; type: functional, cell-based; settings: Homo sapiens; procedure, shortened: as §2
[39] = Cell cycle arrest in KB/HeLa cells assessed as accumulation at G1 phase at 10 nM after 24 hrs by flow cytometric analysis; type: functional, cell-based; settings: Homo sapiens; procedure, shortened: as §2
[40] = Cell cycle arrest in KB/HeLa cells assessed as accumulation at G1 phase at 31.6 nM after 24 hrs by flow cytometric analysis; type: functional, cell-based; settings: Homo sapiens; procedure, shortened: as §2
[41] = Cell cycle arrest in KB/HeLa cells assessed as accumulation at G1 phase at 100 nM after 24 hrs by flow cytometric analysis; type: functional, cell-based; settings: Homo sapiens; procedure, shortened: as §2
[42] = Cell cycle arrest in KB/HeLa cells assessed as accumulation at G1 phase at 316 nM after 24 hrs by flow cytometric analysis; type: functional, cell-based; settings: Homo sapiens; procedure, shortened: as §2
[43] = Cell cycle arrest in KB/HeLa cells assessed as accumulation at G1 phase at 1000 nM after 24 hrs by flow cytometric analysis; type: functional, cell-based; settings: Homo sapiens; procedure, shortened: as §2

IC50 [1]: 0.06 µM
IC50 [2]: 0.91 µM
IC50 [3]: 0.51 µM
IC50 [12]: 0.19 µM
IC50 [13]: 0.2 µM
IC50 [14]: 0.18 µM
IC50 [15]: 0.18 µM
EC50 [16]: 0.125 µM
SMILES: COc1ccc(S(=O)(=O)Oc2c3ccccc3cc3sccc23)cc1
IC50 [4]: 0.18 µM
IC50 [5]: 0.21 µM
IC50 [6]: 0.26 µM
IC50 [7]: 0.21 µM
IC50 [8]: 0.18 µM
IC50 [9]: > 9 µM
IC50 [10]: 0.17 µM
IC50 [11]: 0.19 µM
Activity [17]: 27.1%
Activity [18]: 26.5%
Activity [19]: 26.6%
Activity [20]: 26.7%
Activity [21]: 27.4%
Activity [22]: 28.6%
Activity [23]: 32.1%
Activity [24]: 7%
Activity [25]: 9.7%
Activity [26]: 12.3%
Activity [27]: 12%
Activity [28]: 11.4%
Activity [29]: 11.3%
Activity [30]: 11.9%
Activity [31]: 11.7%
Activity [32]: 16.7%
Activity [33]: 92.1%
Activity [34]: 88.7%
Activity [35]: 60.6%
Activity [36]: 61.4%
Activity [37]: 61.9%
Activity [38]: 62.2%
Activity [39]: 60.7%
Activity [40]: 59.8%
Activity [41]: 51.2%
Activity [42]: 0.9%
Activity [43]: 1.6%
